In ChEMBL document CHEMBL1147097, “Trioxaquines are new antimalarial agents active on all erythrocytic forms, including gametocytes” (Antimicrob Agents Chemother, 2007):
pIC50: −log10 of the molar value. Activity calls are given as the source filed them.

Tests used:
Plasmodium falciparum [1] = assay: Antimalarial activity against chloroquine-sensitive Plasmodium falciparum Nigeria; assay type: functional, organism-based, Nigerian
Summary of the method: (§1)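 Asexual P. falciparum grown in culture at 37°C under 5% CO2 and exposed to drug dilutions for 48 h. Growth inhibition measured by radioactive micromethod. IC50 read graphically from concentration vs % growth inhibition; mean of at least three independent experiments.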

[2] = Ratio of IC50 for HCT cells to IC50 for Plasmodium falciparum; assay type: functional
Plasmodium falciparum [3] = assay: Antimalarial activity against chloroquine-resistant Plasmodium falciparum W2 gametocytes (stage 4 & 5); assay type: functional, organism-based
Summary of the method: (§2)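 W2 gametocyte cultures treated with 50 mM N-acetyl-D-glucosamine for 3 or 5 days to remove asexual forms. Young (7-day) or old (13-day) cultures exposed to drug dilutions for 48 h. Giemsa thin films made and gametocytes counted per 6,000–10,000 erythrocytes. Mean of three independent experiments.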

[4] = test system: Plasmodium vinckei petteri; assay: Antimalarial activity against Plasmodium vinckei petteri infected orally dosed Swiss Albino mice (Mus musculus); assay type: functional; conditions: for ED50 / ED90: Plasmodium vinckei, po
Summary of the method: (§3)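 Four-day suppressive test: groups of five female Swiss albino mice infected i.p. on day 0 with 2 × 10^7 parasitized red cells, then dosed once daily for 4 days (i.p., p.o. or s.c.; DMSO vehicle, chloroquine in 0.9% NaCl). Parasitemia read on day 4 vs untreated controls; ED50/ED90 as % growth inhibition; CD50/CD90 = cure (no parasites at 60 days).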

Plasmodium falciparum [5] = assay: Antimalarial activity against chloroquine-resistant Plasmodium falciparum W2 asexual […]; assay type: functional, organism-based
[6] = test system: Plasmodium vinckei petteri; assay: Antimalarial activity against Plasmodium vinckei petteri infected subcutaneously dosed Swiss Albino mice (Mus musculus); assay type: functional; conditions: for ED50 / ED90: Plasmodium vinckei, sc; summary of the method: as §3
[7] = test system: Plasmodium yoelii nigeriensis; assay: Antimalarial activity against Plasmodium yoelii nigeriensis infected mice (Mus musculus) by oral dose; assay type: functional; conditions: for ED50 / ED90: Plasmodium yoelii, po
Summary of the method: (§4)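 Four-day suppressive test with P. yoelii nigeriensis: infected mice given drug once daily for four consecutive days p.o. or s.c. (DMSO vehicle, chloroquine in 0.9% NaCl). Parasitemia compared with untreated controls. Cure was defined as no parasites detected after 60 days, with CD50 taken as the dose curing 50% of mice.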

Plasmodium falciparum [8] = assay: Growth inhibition after 6 hrs in chloroquine-resistant Plasmodium falciparum FcB1; assay type: functional, organism-based; conditions: FcB1, 6 h
Summary of the method: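 Plasmion-synchronized FcB1 parasites plated at ring stage and exposed to drug during successive 6-h windows of the erythrocytic cycle (one plate per period). Artemisinin tested at 7, 14, 28 nM; chloroquine at 120, 163, 232 nM; trioxaquine at 11.5, 23, 46 nM. Dilutions prepared daily.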

Plasmodium falciparum [9] = assay: Antimalarial activity against chloroquine-resistant Plasmodium falciparum FcB1; assay type: functional, organism-based; summary of the method: as §1
Plasmodium falciparum [10] = assay: Antimalarial activity against chloroquine-resistant Plasmodium falciparum W2 gametocytes (stage 2 & 3); assay type: functional, organism-based; summary of the method: as §2
[11] = test system: Plasmodium vinckei petteri; assay: Antimalarial activity against Plasmodium vinckei petteri infected intraperitoneally dosed Swiss Albino mice (Mus musculus); assay type: functional; summary of the method: as §3
[12] = test system: Plasmodium yoelii nigeriensis; assay: Antimalarial activity against Plasmodium yoelii nigeriensis infected subcutaneously dosed mice (Mus musculus); assay type: functional; conditions: for ED50 / ED90: Plasmodium yoelii, sc; summary of the method: as §4
[13] = Cytotoxicity against human HCT cells assessed as [3H]thymidine incorporation; assay type: cell-based
Summary of the method: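 HCT human colorectal tumour cells grown with 10% fetal calf serum and harvested with 0.05% trypsin-EDTA. Plated at 15 × 10^3 cells/well with drug dilutions.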

Mus musculus [14] = assay: Toxicity against intraperitoneally dosed Swiss mouse; assay type: organism-based; conditions: in vivo, ip
Summary of the method: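 Acute toxicity: noninfected Swiss mice (two to five per dose) given a single i.p. injection. LD50 is the dose killing 50% of mice within 60 days.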

Plasmodium falciparum [15] = assay: Antimalarial activity against chloroquine-resistant Plasmodium falciparum FcM29; assay type: functional, organism-based; summary of the method: as §1
Plasmodium falciparum [16] = assay: Antimalarial activity against chloroquine-sensitive Plasmodium falciparum F32; assay type: functional, organism-based; summary of the method: as §1
[17] = test system: Plasmodium vinckei petteri; assay: Antimalarial activity against Plasmodium vinckei petteri infected mice (Mus musculus) at 5 mg/kg/day, peroral administered 4 days after infection for 4 days; assay type: functional, organism-based
Summary of the method: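 Established-infection test: mice infected with 10^6 P. vinckei petteri on day 0 and left untreated until day 4. Then dosed p.o. by gavage once daily in DMSO for 4 days (days 4–7). Thin blood smears taken daily before and after treatment, with follow-up for recrudescence to 60 days.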

Mus musculus [18] = assay: Toxicity against Plasmodium vinckei petteri infected mice (Mus musculus) at 50 mg/kg, perorally after 4 days; assay type: organism-based; parameters: dose 50 mg/kg, route oral; conditions: in vivo, po, 96 h
Summary of the method: (§5)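 Subacute toxicity: P. vinckei petteri-infected mice dosed on four consecutive days (day 0–3) at 10, 25 or 50 mg/kg/day p.o., i.p. or s.c. Five mice per dose and route.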

Mus musculus [19] = assay: Toxicity against Plasmodium vinckei petteri infected mice (Mus musculus) at 25 mg/kg, intraperitoneally after 4 days; assay type: organism-based; parameters: dose 25 mg/kg, route intraperitoneal; conditions: in vivo, ip, 96 h; summary of the method: as §5
[20] = Plasmodium vinckei, ip, read-out: ED50
[21] = Plasmodium vinckei, ip, read-out: ED90

CC(C)C1=C[C@H]2OC3(CCC(NCCNc4ccnc5cc(Cl)ccc45)CC3)OO[C@@]2(C)CC1.O=C(O)CC(O)(CC(=O)O)C(=O)O (stereo in doubt; form 5)
pIC50 (Plasmodium falciparum [1]): 7.64
Ratio IC50 [2]: 130
pIC50 (Plasmodium falciparum [3]): 7.17
CD50 [4]: >25 mg/kg/day
CD90 [4]: >25 mg/kg/day
ED50 [4]: 17 mg/kg/day
ED90 [4]: 23 mg/kg/day
pIC50 (Plasmodium falciparum [5]): 7.55
CD50 [6]: >10 mg/kg/day
CD90 [6]: >10 mg/kg/day
ED50 [6]: 2.8 mg/kg/day
ED90 [6]: 8 mg/kg/day
CD50 [7]: 22 mg/kg/day
CD90 [7]: 24 mg/kg/day
ED50 [7]: 15 mg/kg/day
ED90 [7]: 23 mg/kg/day
pIC50 (Plasmodium falciparum [8]): 7.74
pIC50 (Plasmodium falciparum [9]): 8.30
pIC50 (Plasmodium falciparum [10]): 7.16
CD50 [11]: 12 mg/kg/day
CD90 [11]: >20 mg/kg/day
CD50 [12]: 3 mg/kg/day
CD90 [12]: 12 mg/kg/day
ED50 [12]: 2 mg/kg/day
ED90 [12]: 5 mg/kg/day
pIC50 [13]: 5.52
LD50 (Mus musculus [14]): 70 mg/kg/day

CC(C)C1=C[C@H]2OC3(CCC(NCCNc4ccnc5cc(Cl)ccc45)CC3)OO[C@@]2(C)CC1 (stereo in doubt; form 4)
pIC50 (Plasmodium falciparum [9]): 7.37
pIC50 (Plasmodium falciparum [15]): 7.72

CC(C)C1=C[C@H]2OC3(CCC(NCCNc4ccnc5cc(Cl)ccc45)CC3)OO[C@@]2(C)CC1 (stereo in doubt; form 3)
pIC50 (Plasmodium falciparum [9]): 7.33
pIC50 (Plasmodium falciparum [15]): 7.64

CC(C)C1=C[C@H]2OC3(CCC(NCCNc4ccnc5cc(Cl)ccc45)CC3)OO[C@@]2(C)CC1 (stereo in doubt; form 2)
pIC50 (Plasmodium falciparum [9]): 7.32
pIC50 (Plasmodium falciparum [15]): 7.49

CO[C@H]1O[C@@H]2O[C@@]3(C)CC[C@H]4[C@H](C)CC[C@@H]([C@H]1C)[C@@]24OO3
ED50 [11, 20]: 0.3 mg/kg/day
ED90 [11, 21]: 0.7 mg/kg/day

CC(C)C1=C[C@H]2OC3(CCC(NCCNc4ccnc5cc(Cl)ccc45)CC3)OO[C@@]2(C)CC1.O=C(O)CC(O)(CC(=O)O)C(=O)O (stereo in doubt; form 10)
CD50 [11]: 7 mg/kg/day
ED50 [11]: 7 mg/kg/day
ED90 [11]: 2.5 mg/kg/day

COc1cc(NC(C)CCCNC2CCC3(CC2)OO[C@@]2(C)CCC(C(C)C)=C[C@H]2O3)c2ncccc2c1 (some centres undefined)
pIC50 (Plasmodium falciparum [3]): 7.34
pIC50 (Plasmodium falciparum [5]): 7.37
pIC50 (Plasmodium falciparum [10]): 7.24

C[C@H]1[C@H](OC(=O)CCC(=O)O)O[C@@H]2O[C@@]3(C)CC[C@H]4[C@H](C)CC[C@@H]1[C@@]24OO3 [ARTESUNATE]
pIC50 (Plasmodium falciparum [3]): 6.97
CD50 [4]: 19 mg/kg/day
CD90 [4]: 28 mg/kg/day
ED50 [4]: 2.5 mg/kg/day
ED90 [4]: 8 mg/kg/day
pIC50 (Plasmodium falciparum [5]): 8.22
CD50 [6]: 2.5 mg/kg/day
CD90 [6]: 7.5 mg/kg/day
ED50 [6]: 0.3 mg/kg/day
ED90 [6]: 0.8 mg/kg/day
pIC50 (Plasmodium falciparum [10]): 7.14
pIC50 (Plasmodium falciparum [15]; Plasmodium falciparum, FcM29): 8.80

C[C@@H]1CC[C@H]2[C@@H](C)C(=O)O[C@@H]3O[C@@]4(C)CC[C@@H]1[C@]32OO4 [ARTEMISININ]
Ratio IC50 [2]: 4370
CD50 [4]: >25 mg/kg/day
CD90 [4]: >25 mg/kg/day
ED50 [4]: 17 mg/kg/day
ED90 [4]: 30 mg/kg/day
CD50 [6]: >10 mg/kg/day
CD90 [6]: >10 mg/kg/day
ED50 [6]: 3.2 mg/kg/day
ED90 [6]: 8 mg/kg/day
CD50 [7]: 75 mg/kg/day
CD90 [7]: >100 mg/kg/day
ED50 [7]: 16 mg/kg/day
ED90 [7]: 27 mg/kg/day
pIC50 (Plasmodium falciparum [8]): 7.82
pIC50 (Plasmodium falciparum [16]; Plasmodium falciparum, F32): 8.22
pIC50 (Plasmodium falciparum [9]; Plasmodium falciparum, FcB1): 8.30
ED50 [11, 20]: 4 mg/kg/day
ED90 [11, 21]: > 5 mg/kg/day
pIC50 (Plasmodium falciparum [15]; Plasmodium falciparum, FcM29): 8.10
CD50 [12]: 7 mg/kg/day
CD90 [12]: 23 mg/kg/day
ED50 [12]: 5 mg/kg/day
ED90 [12]: 23 mg/kg/day
pIC50 [13]: < 4.46
Activity [17]: Active

CC(C)C1=C[C@H]2OC3(CCC(NCCNc4ccnc5cc(Cl)ccc45)CC3)OO[C@@]2(C)CC1 (stereo in doubt; form 8) [TRIOXAQUINE 3]
pIC50 (Plasmodium falciparum [16]): 7.96
pIC50 (Plasmodium falciparum [9]): 8.10
pIC50 (Plasmodium falciparum [15]): 7.92

CC(C)C1=C[C@H]2OC3(CCC(NCCNc4ccnc5cc(Cl)ccc45)CC3)OO[C@@]2(C)CC1.O=[N+]([O-])O (some centres undefined)
Activity (Mus musculus [18]): Non-toxic
CD50 [4]: 24 mg/kg/day
CD90 [4]: 46 mg/kg/day
ED50 [4]: 16 mg/kg/day
ED90 [4]: 34 mg/kg/day
CD50 [6]: 3 mg/kg/day
CD90 [6]: 8 mg/kg/day
ED50 [6]: 2 mg/kg/day
ED90 [6]: 6 mg/kg/day
pIC50 (Plasmodium falciparum [16]): 7.60
pIC50 (Plasmodium falciparum [9]): 7.68
Activity (Mus musculus [19]): Non-toxic
CD50 [11]: 3 mg/kg/day
CD90 [11]: 9 mg/kg/day
ED50 [11, 20]: 0.7 mg/kg/day
ED90 [11, 21]: 8 mg/kg/day
pIC50 (Plasmodium falciparum [15]): 7.80
LD50 (Mus musculus [14]): 70 mg/kg/day
